Assay [1] is described as follows: inhibitors of TNFa-induced NFkB p65 translocation, primary screen, imaging, HUVEC, MLSMR starter and 10KST1 sets (AID 438;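 active = inhibition above 20% together with a positive visual image hit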;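 note: compound added about 3h40 before a 20 min TNFalpha stimulation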;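 for inhibition: signal is the nuclear over cytoplasmic p65 intensity ratio per well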). The settings on record: HUVEC TNFa-induced p65 nuclear translocation; cell count: measured here: nuclei count (cytotoxicity indicator), at 2.08 µM; inhibition: at 2 µM, stronger effect = higher value, 0% TNFa-plus-vehicle, 100% no-TNFa wells.
The nature of assay [2]: endothelial E-selectin expression blockers – imaging, HUVEC, immunofluorescence, MLSMR starter and 10KST1 sets, primary screen (AID 487;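 active = visually confirmed hit in the image check and inhibition above 20%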;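 for inhibition: signal is fraction of cell area covered by stained E-selectin grains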;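 for nuclei count: 100% = median nuclei count of all wells on the same plate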). The settings on record: HUVEC TNFalpha-induced E-selectin immunofluorescence imaging, at 2 µM; inhibition: stronger effect = higher value; nuclei count: measured here: cell number, toxicity.
A short description of assay [3]: Primary imaging screen for DUSP6 inhibitors that restore phospho-Erk in transfected HeLa cells, chemical complementation (AID 609;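 active = compounds giving at least 50% inhibition in the cell-based MKP-3 phosphatase rescue imaging test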;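 for inhibition: phospho-Erk level distribution per well compared with pooled transfected vehicle control wells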). The settings on record: HeLa MKP-3 transfected, phospho-Erk imaging KS statistic, at 10 µM, cells stimulated with TPA for 15 min.
Assay [4] deals with Dual specificity protein phosphatase 6 (Homo sapiens) (UniProt Q16828). Described as above. The settings on record: HeLa MKP-3 transfected, phospho-Erk imaging KS statistic; at 10 µM; stronger effect = higher value; cells stimulated with TPA for 15 min.
The target of assay [5] is Voltage-gated potassium channel subunit beta-2 (Rattus norvegicus) (UniProt P62483). As to the kind of experiment: inhibitors of rat Kvbeta2 reductase activity – biochemical, NADPH fluorescence, primary screen (AID 622;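 active = fluorescence slope higher than the sample average by over 3 SD, cut at about -0.22 in these data, passing the limit was not always enough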;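 note: slope of raw intensity against log time taken from 70 to 1610 s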). To be noted: recombinant KvBeta, 4-cyanobenzaldehyde reduction, at 10 µM, stronger effect = higher value.
Assay [6] shares this target. The assay can be described thus: enhancers of rat Kvbeta2 NADPH turnover – biochemical, NADPH fluorescence, primary screen (AID 623).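 Note: fluorescence intensity change per second fitted from 20 to 320 s.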 The settings on record: Recombinant KvBeta, NADPH fluorescence decrease slope, 10 min; at 10 µM; stronger effect = lower value.
Assay [7] addresses Muscarinic acetylcholine receptor M4 (Homo sapiens) (UniProt P08173). As to the kind of experiment: M4-linked GIRK flux change, two-sided – cell-based, HEK293 M4/GIRK, thallium flux, BTC-AM, M4 allosteric agonist project, primary screen (AID 625;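 active = fluorescence slope after compound addition differing from the mean of all tested samples at 99.7% confidence, mostly higher but some lower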;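 note: thallium influx through GIRK channels coupled to M4 in HEK293 cells with BTC-AM dye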). The settings on record: at 10 µM, actives lie on both sides. In short, it runs like this: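 Material: HEK293 cells with M4 receptor and GIRK channels; Times: cells overnight at 37 °C, BTC-AM loading 1 h, reads 2 min total; Technique: kinetic BTC-AM fluorescence sampled at 1 Hz, 10 s pre-addition baseline; Read-out basis: slope over 15–24 s of trace normalized to starting intensity; Controls: carbachol positive, DMSO negative.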

A short description of assay [8]: inhibitors of larval lipid processing in zebrafish, primary screen, whole organism, PED6 fluorescence, gall bladder and intestine (AID 686;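 active = a full or partial loss of lipid-probe fluorescence in the fish gall bladder, intestine or both, judged by eye; inactive = no fluorescence loss, or compound toxic to the fish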;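 note: larvae 5 to 7 days old with five fish per well; signal comes from phospholipase A2 cleavage of quenched PED6 carried via bile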). The settings on record: Zebrafish larvae PED6 lipid processing, fluorescence scoring; screened at 20 µM (by protocol). In short, it runs like this:
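Incubation: overnight exposure of larvae to compound plus PED6 / Test system: live zebrafish larvae aged 5-7 days, whole organism / Amount: 5 larvae per well / Read-out basis: visual per-well fluorescence inhibition score / Signal: visual fluorescence microscopy scoring of gall bladder, gut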

The nature of assay [9]: loss of swimming-algae plug formation – whole organism, Chlamydomonas reinhardtii, WT vs cilia-less mutant, absorbance, 96-well, primary screen (AID 463189;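 active = inhibition at or above 50% relative to wild type and mutant plate controls; inactive = inhibition below 50%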;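 note: 0% = wild type cc124 cells in DMSO and 100% = ciliumless bld1 mutant cells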). To be noted: Chlamydomonas reinhardtii gravitaxis, OD600 absorbance, 2 days; at 10 µM; stronger effect = higher value.
[10] abbreviates: measured here: cell density z-score.
Where [11] appears, read: measured here: nuclear c-Myc green intensity z-score.
The mark [12] stands for this setting: measured here: nuclear pErk red intensity z-score, stronger effect = higher value.

SMILES strings stand for the structures. Activity calls are given as the source filed them.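 Rule for the calls, unless noted: active = NADPH fluorescence slope more negative than the mean of all samples by about 3 SD, 99.7% confidence; inactive = the rest.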

Sequence of Voltage-gated potassium channel subunit beta-2 (Rattus norvegicus) (P62483 whole entry, looked up): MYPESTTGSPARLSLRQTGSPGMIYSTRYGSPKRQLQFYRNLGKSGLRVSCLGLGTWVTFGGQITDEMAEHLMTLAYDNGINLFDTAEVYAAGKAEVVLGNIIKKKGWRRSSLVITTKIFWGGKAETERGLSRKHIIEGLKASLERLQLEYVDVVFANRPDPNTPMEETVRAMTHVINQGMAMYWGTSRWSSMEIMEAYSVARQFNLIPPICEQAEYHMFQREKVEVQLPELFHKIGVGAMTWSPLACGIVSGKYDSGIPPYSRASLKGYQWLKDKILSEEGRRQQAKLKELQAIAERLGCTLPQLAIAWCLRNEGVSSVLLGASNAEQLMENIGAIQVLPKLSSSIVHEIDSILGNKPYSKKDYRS
Sequence of Dual specificity protein phosphatase 6 (Homo sapiens) (Q16828 whole entry, looked up): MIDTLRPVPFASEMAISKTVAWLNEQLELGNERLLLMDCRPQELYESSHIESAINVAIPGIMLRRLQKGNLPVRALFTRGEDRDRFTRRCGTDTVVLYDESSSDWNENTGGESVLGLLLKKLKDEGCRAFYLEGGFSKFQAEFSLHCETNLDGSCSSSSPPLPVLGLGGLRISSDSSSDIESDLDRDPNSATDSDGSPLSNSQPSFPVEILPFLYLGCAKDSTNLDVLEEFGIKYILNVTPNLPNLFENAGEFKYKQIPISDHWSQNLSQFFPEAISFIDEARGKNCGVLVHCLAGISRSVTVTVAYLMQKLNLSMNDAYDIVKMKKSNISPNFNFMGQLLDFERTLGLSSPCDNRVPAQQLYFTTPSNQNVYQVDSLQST
Sequence of Muscarinic acetylcholine receptor M4 (Homo sapiens) (P08173 whole entry, looked up): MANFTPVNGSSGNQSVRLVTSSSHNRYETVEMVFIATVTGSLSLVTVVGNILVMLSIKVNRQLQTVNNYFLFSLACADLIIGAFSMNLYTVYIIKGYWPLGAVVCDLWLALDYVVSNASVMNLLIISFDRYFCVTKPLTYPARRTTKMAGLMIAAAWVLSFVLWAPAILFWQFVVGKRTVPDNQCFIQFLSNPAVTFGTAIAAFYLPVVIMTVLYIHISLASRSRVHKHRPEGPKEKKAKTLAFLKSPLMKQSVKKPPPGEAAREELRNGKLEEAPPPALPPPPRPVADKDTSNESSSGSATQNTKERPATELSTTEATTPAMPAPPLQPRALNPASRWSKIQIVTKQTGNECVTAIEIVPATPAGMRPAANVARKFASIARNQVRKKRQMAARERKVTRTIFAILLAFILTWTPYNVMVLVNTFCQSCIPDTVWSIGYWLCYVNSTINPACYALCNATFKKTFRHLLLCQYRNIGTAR

Consider `Cc1ccc(CNC(=O)c2cc3c(=O)n4ccccc4nc3n(Cc3ccco3)c2=N)cc1`, for which the cell count in assay [1] amounted to 620. Further, the inhibition in assay [1] is 2.6% (inactive); in assay [2], 18.3% (inactive); in [4], -2.29% (inactive); in assay [9] it was 32.6% (inactive). In addition, in assay [2], the nuclei count turned out to be 134%. The z-score is -0.0379 in assay [3] (setting [10]), 0.826 in assay [3] (setting [11]) and -0.239 in [3] (setting [12]). Further, the fluorescence slope in [5] is -0.456 (inactive); in assay [7], 0.00363 (inactive). Moreover, the NADPH fluorescence slope in assay [6] is -4.8e-05 (inactive). Also, in [8], the outcome is “active; weak signal in gallbladder and intestine”.
Turning to `COc1cc(C2C(C(=O)c3sc(C)nc3C)=C(O)C(=O)N2CCN(C)C)cc(OC)c1OC` (stereo not drawn), in assay [1], the cell count is 398. For the same compound, the inhibition is 3.6% (inactive) in [1], -36.2% (inactive) in assay [2], 3.56% (inactive) in assay [4] and -3.66% (inactive) in assay [9]. The same compound yielded a nuclei count in assay [2] of 155%. The z-score came out at 0.333 in assay [3] (setting [10]), 0.0451 in assay [3] (setting [11]) and 0.204 in assay [3] (setting [12]). In addition, the fluorescence slope in assay [5] was -0.446 (inactive); in assay [7], 0.00444 (inactive). Besides, in [6], the NADPH fluorescence slope was -0.000115 (inactive). Further, the call in assay [8] was inactive.
Turning to `COc1ccc2nc(SCC(=O)O)nc(C)c2c1`, in [1], the cell count came to 472. Moreover, the inhibition is -2.5% (inactive) in assay [1], -119% (inactive) in assay [2], -2.29% (inactive) in assay [4] and 25.2% (inactive) in assay [9]. In assay [2], this compound came in with a nuclei count of 167%. In addition, the z-score in assay [3] (setting [10]) is -1.34; in assay [3] (setting [11]) it was -1.35; in assay [3] (setting [12]) it was 0.21. Also, the values for the fluorescence slope in assay [5] and in assay [7] were -0.447 (inactive) and 0.00491 (inactive), respectively. Further, the NADPH fluorescence slope in [6] was -4.9e-05 (inactive). In assay [8], the result was inactive.
Consider `C[N+]1(CCNC(=O)/C=N/O)CCCCC1`, for which, in assay [1], the cell count came to 468. For the same compound, the inhibition was -0.1% (inactive) in assay [1], -76.5% (inactive) in assay [2], -0.624% (inactive) in [4] and 13.4% (inactive) in assay [9]. In [2], this compound displayed a nuclei count of 147%. For the same compound, the z-score is -1.04 in assay [3] (setting [10]), 0.313 in assay [3] (setting [11]) and 0.488 in assay [3] (setting [12]). Besides, the fluorescence slope in assay [5] was -0.42 (inactive); in [7] it was 0.00534 (inactive). Besides, in [6], the NADPH fluorescence slope was -2.5e-05 (inactive). Besides, the result in assay [8] was inactive.
`COc1ccc(C2CC(c3ccccc3)Nc3nc(N)nn32)cc1` (stereo not drawn): the cell count in [1] was 377. Also, the inhibition in [1] is 4.8% (inactive); in [2], -29.3% (inactive); in [4] it was 1.48% (inactive); in assay [9] it was -15% (inactive). Moreover, in assay [2], the nuclei count was found to be 110%. In addition, the z-score in [3] (setting [10]) is -1.01; in assay [3] (setting [11]), -0.362; in [3] (setting [12]), -0.446. In addition, the fluorescence slope in assay [5] was -0.495 (inactive); in assay [7], 0.00558 (inactive). The NADPH fluorescence slope in assay [6] is -1.6e-05 (inactive). Also, the compound was classed as inactive in assay [8].
For `CC1(C(=O)CSc2n[nH]c(-c3ccccc3Cl)n2)CCC(=O)O1` (stereo not drawn), the cell count in [1] stood at 640. The inhibition was -3.4% (inactive) in assay [1], -44.5% (inactive) in [2], -2.47% (inactive) in assay [4] and 3.93% (inactive) in assay [9]. In [2], the nuclei count is 144%. The z-score in [3] (setting [10]) was 1.47; in assay [3] (setting [11]), -0.819; in assay [3] (setting [12]) it was -0.432. Besides, the fluorescence slope was -0.482 (inactive) in assay [5] and 0.0054 (inactive) in [7]. Moreover, the NADPH fluorescence slope in assay [6] is -7.8e-05 (inactive). Besides, the call in assay [8] was inactive.
On to `COC(=O)/C=c1/s/c(=C(\C#N)C(=O)NCc2ccco2)n(-c2ccccc2)c1=O`, for which the cell count in assay [1] came out at 395. Besides, the inhibition in [1] is 0.2% (inactive); in [2], -54.5% (inactive); in [4] it was 1.48% (inactive); in [9], 45.7% (inactive). The nuclei count in assay [2] is 129%. The figures for the z-score in assay [3] (setting [10]), in [3] (setting [11]) and in assay [3] (setting [12]) were -0.296, -0.55 and -0.453, respectively. For the same compound, the results for the fluorescence slope in [5] and in assay [7] were -0.455 (inactive) and 0.00374 (inactive), respectively. Besides, the NADPH fluorescence slope in assay [6] is -3.8e-05 (inactive). In addition, in assay [8], the result was inactive.
Take `COc1ccc2c(c1)c(C(=O)CN1CCOCC1)c(C)n2C`: in [1], the cell count was determined as 628. For the same compound, the inhibition in [1] is 0.5% (inactive); in assay [2] it was 57.3% (inactive); in [4], 17.8% (inactive); in assay [9], 27.4% (inactive). For the same compound, the nuclei count in [2] worked out at 85.8%. Besides, the z-score is -0.409 in assay [3] (setting [10]), -0.95 in [3] (setting [11]) and 1.79 in assay [3] (setting [12]). The fluorescence slope is -0.48 (inactive) in assay [5] and 0.00679 (inactive) in [7]. Besides, the NADPH fluorescence slope in [6] is -5.6e-05 (inactive). Further, in [8], the outcome was “active; weak signal in gallbladder and intestine”.
On to `Cc1nn(CC(=O)N2CCOCC2)c(=O)c2ccccc12`, for which the cell count in assay [1] is 584. Further, the inhibition in assay [1] is -9.1% (inactive); in assay [2] it was -72.8% (inactive); in assay [4] it was 12.8% (inactive); in assay [9] it was -9.34% (inactive). The nuclei count in [2] worked out at 135%. In addition, the z-score in assay [3] (setting [10]) was 1.52; in assay [3] (setting [11]) it was -1.31; in assay [3] (setting [12]), 0.975. Moreover, the fluorescence slope is -0.524 (inactive) in assay [5] and 0.00441 (inactive) in assay [7]. For the same compound, the NADPH fluorescence slope in [6] was -0.000146 (inactive). Further, in assay [8], the compound was classed as inactive.
With `O=C1NCC(COCC2CC=CCC2)O1` (stereo not drawn), the cell count in assay [1] was found to be 574. The inhibition is -4% (inactive) in assay [1], 50.9% (inactive) in assay [2], 19.4% (inactive) in assay [4] and 41.8% (inactive) in assay [9]. The compound also yielded a nuclei count in [2] of 136%. Besides, the z-score in assay [3] (setting [10]) is 0.151; in assay [3] (setting [11]), -0.463; in assay [3] (setting [12]), -0.815. Also, the fluorescence slope in assay [5] was -0.408 (inactive); in [7], 0.0053 (inactive). In addition, the NADPH fluorescence slope in [6] is -2.8e-05 (inactive). Besides, the compound was called inactive in assay [8].
Consider `CCCCSc1nnc(-c2ccc(NC(C)=O)cc2)n1C`, for which, in assay [1], the cell count came out at 622. Moreover, the inhibition was -5.3% (inactive) in [1], 21.1% (inactive) in [2], -13.3% (inactive) in [4] and -9.33% (inactive) in [9]. The same compound had a nuclei count in assay [2] of 166%. In addition, the z-score in assay [3] (setting [10]) was -0.239; in [3] (setting [11]), 0.0535; in assay [3] (setting [12]) it was 0.233. The values for the fluorescence slope in assay [5] and in [7] were -0.461 (inactive) and 0.00598 (inactive), respectively. Besides, in assay [6], the NADPH fluorescence slope was -3e-05 (inactive). Further, the compound was called inactive in assay [8].

A word on the inhibition: it is the change of the read-out against control, counted positive when it falls.
